Reference: ChEMBL document CHEMBL2034974, “Design, synthesis and structure-activity relationships of new triazole derivatives containing N-substituted phenoxypropylamino side chains” (2012)
Converted amounts (≈) assume the structure as drawn.

Legend:
Format in all cases: functional
Candida tropicalis = assay: Antifungal activity against Candida tropicalis after 24 hrs by serial dilution method
Procedure, shortened: (§1)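 NCCLS broth microdilution in 96-well plates, with ATCC or clinical isolate strains. Medium was RPMI 1640 buffered with 0.165 M MOPS, and compounds were dissolved in DMSO and serially diluted in medium. Yeasts were incubated at 35 °C and growth was read at 24 h. MIC80 was taken as the lowest concentration giving ≥80% growth inhibition versus the drug-free control.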

Cryptococcus neoformans = assay: Antifungal activity against Cryptococcus neoformans after 72 hrs by serial dilution method
Procedure, shortened: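 Cryptococcus yeast, ATCC or clinical isolate, tested by NCCLS serial dilution in 96-well plates with RPMI 1640 plus 0.165 M MOPS. Compounds were dissolved in DMSO and serially diluted in medium. Incubation was at 35 °C with MIC80 read at 72 h, defined as the lowest concentration giving ≥80% growth inhibition relative to control.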

Candida parapsilosis = assay: Antifungal activity against Candida parapsilosis after 24 hrs by serial dilution method; details: Lodderomyces parapsilosis; procedure, shortened: as §1
Pichia kudriavzevii = assay: Antifungal activity against Candida krusei after 24 hrs by serial dilution method; procedure, shortened: as §1
Candida albicans = assay: Antifungal activity against Candida albicans after 24 hrs by serial dilution method; procedure, shortened: as §1
Trichophyton rubrum = assay: Antifungal activity against Trichophyton rubrum by serial dilution method
Procedure, shortened: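 Dermatophyte, ATCC or clinical isolate, tested by NCCLS serial-dilution microtest in RPMI 1640 buffered with 0.165 M MOPS. Compounds were dissolved in DMSO and diluted serially in medium, and incubation was at 28 °C. The endpoint was MIC80, the lowest concentration reducing turbidity to ≥80% inhibition of control growth.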

Row | SMILES | MIC80 (Candida tropicalis) [µg/mL] | MIC80 (Cryptococcus neoformans) [µg/mL] | MIC80 (Candida parapsilosis) [µg/mL] | MIC80 (Pichia kudriavzevii) [µg/mL] | MIC80 (Candida albicans) [µg/mL] | MIC80 (Trichophyton rubrum) [µg/mL]
1 | COC(=O)CN(CCCOc1ccc(Br)cc1)CC(O)(Cn1cncn1)c1ccc(F)cc1F (racemic) | 4 (≈ 7.42 µM) | 8 (≈ 14.8 µM) | 64 (≈ 119 µM) | 4 (≈ 7.42 µM) | 2 (≈ 3.71 µM) | 8 (≈ 14.8 µM)
2 | Cc1ccc(CN(CCCOc2ccc(Br)cc2)CC(O)(Cn2cncn2)c2ccc(F)cc2F)cc1 (racemic) | 8 (≈ 14 µM) | 64 (≈ 112 µM) | 0.5 (≈ 0.875 µM) | 8 (≈ 14 µM) | 4 (≈ 7 µM) | 64 (≈ 112 µM)
3 | CCOC(=O)CN(CCCOc1ccc(Br)cc1)CC(O)(Cn1cncn1)c1ccc(F)cc1F (racemic) | 16 (≈ 28.9 µM) | 32 (≈ 57.8 µM) | 16 (≈ 28.9 µM) | 32 (≈ 57.8 µM) | 4 (≈ 7.23 µM) | 16 (≈ 28.9 µM)
4 | CC(C)CN(CCCOc1ccc(Br)cc1)CC(O)(Cn1cncn1)c1ccc(F)cc1F (racemic) | 8 (≈ 15.3 µM) | 16 (≈ 30.6 µM) | 8 (≈ 15.3 µM) | 4 (≈ 7.64 µM) | 4 (≈ 7.64 µM) | 8 (≈ 15.3 µM)
5 | CCN(CCCOc1ccc(Br)cc1)CC(O)(Cn1cncn1)c1ccc(F)cc1F (racemic) | 1 (≈ 2.02 µM) | 1 (≈ 2.02 µM) | 2 (≈ 4.04 µM) | 4 (≈ 8.07 µM) | 0.5 (≈ 1.01 µM) | 2 (≈ 4.04 µM)
6 | CCCN(CCCOc1ccc(Br)cc1)CC(O)(Cn1cncn1)c1ccc(F)cc1F (racemic) | 2 (≈ 3.93 µM) | 4 (≈ 7.85 µM) | > 64 | 4 (≈ 7.85 µM) | 2 (≈ 3.93 µM) | 8 (≈ 15.7 µM)
7 | C#CCN(CCCOc1ccccc1)CC(O)(Cn1cncn1)c1ccc(F)cc1F (racemic) | 4 (≈ 9.38 µM) | 4 (≈ 9.38 µM) | 8 (≈ 18.8 µM) | 1 (≈ 2.34 µM) | 0.25 (≈ 0.586 µM) | 4 (≈ 9.38 µM)
8 | CCCCN(CCCOc1ccccc1)CC(O)(Cn1cncn1)c1ccc(F)cc1F (racemic) | 8 (≈ 18 µM) | 4 (≈ 9 µM) | 16 (≈ 36 µM) | 1 (≈ 2.25 µM) | 2 (≈ 4.5 µM) | 8 (≈ 18 µM)
9 | OC(CN(CCCOc1ccccc1)Cc1ccccc1)(Cn1cncn1)c1ccc(F)cc1F (racemic) | 8 (≈ 16.7 µM) | 16 (≈ 33.4 µM) | 64 (≈ 134 µM) | 8 (≈ 16.7 µM) | 2 (≈ 4.18 µM) | 16 (≈ 33.4 µM)
10 | CC(C)(C)OC(=O)CN(CCCOc1ccc(Br)cc1)CC(O)(Cn1cncn1)c1ccc(F)cc1F (racemic) | 16 (≈ 27.5 µM) | 64 (≈ 110 µM) | 64 (≈ 110 µM) | 4 (≈ 6.88 µM) | 4 (≈ 6.88 µM) | 64 (≈ 110 µM)
11 | CCCN(CCCOc1ccccc1)CC(O)(Cn1cncn1)c1ccc(F)cc1F (racemic) | 16 (≈ 37.2 µM) | 1 (≈ 2.32 µM) | 32 (≈ 74.3 µM) | 1 (≈ 2.32 µM) | 1 (≈ 2.32 µM) | 4 (≈ 9.29 µM)
12 | OC(CN(CCCOc1ccccc1)Cc1ccc(F)cc1)(Cn1cncn1)c1ccc(F)cc1F (racemic) | 8 (≈ 16.1 µM) | 8 (≈ 16.1 µM) | 16 (≈ 32.2 µM) | 8 (≈ 16.1 µM) | 4 (≈ 8.06 µM) | 32 (≈ 64.4 µM)
13 | C=CCN(CCCOc1ccccc1)CC(O)(Cn1cncn1)c1ccc(F)cc1F (racemic) | 1 (≈ 2.33 µM) | 2 (≈ 4.67 µM) | 64 (≈ 149 µM) | 1 (≈ 2.33 µM) | 0.25 (≈ 0.583 µM) | 1 (≈ 2.33 µM)
14 | C#CCN(CCCOc1ccc(Br)cc1)CC(O)(Cn1cncn1)c1ccc(F)cc1F (racemic) | 8 (≈ 15.8 µM) | 8 (≈ 15.8 µM) | 32 (≈ 63.3 µM) | 8 (≈ 15.8 µM) | 0.5 (≈ 0.989 µM) | 8 (≈ 15.8 µM)
15 | Cc1ccc(CN(CCCOc2ccccc2)CC(O)(Cn2cncn2)c2ccc(F)cc2F)cc1 (racemic) | 8 (≈ 16.2 µM) | 4 (≈ 8.12 µM) | 8 (≈ 16.2 µM) | 4 (≈ 8.12 µM) | 8 (≈ 16.2 µM) | 16 (≈ 32.5 µM)
16 | CCOC(=O)CN(CCCOc1ccccc1)CC(O)(Cn1cncn1)c1ccc(F)cc1F (racemic) | 8 (≈ 16.9 µM) | 8 (≈ 16.9 µM) | > 64 | 4 (≈ 8.43 µM) | 2 (≈ 4.21 µM) | 8 (≈ 16.9 µM)
17 | OC(CNCCCOc1ccc(Br)cc1)(Cn1cncn1)c1ccc(F)cc1F (racemic) | < 0.125 | 1 (≈ 2.14 µM) | 0.5 (≈ 1.07 µM) | < 0.125 | 0.0313 (≈ 0.067 µM) | 0.5 (≈ 1.07 µM)
18 | CCCCN(CCCOc1ccc(Br)cc1)CC(O)(Cn1cncn1)c1ccc(F)cc1F (racemic) | 4 (≈ 7.64 µM) | 4 (≈ 7.64 µM) | 4 (≈ 7.64 µM) | 4 (≈ 7.64 µM) | 2 (≈ 3.82 µM) | 16 (≈ 30.6 µM)
19 | OC(CN(CCCOc1ccc(Br)cc1)Cc1ccccc1)(Cn1cncn1)c1ccc(F)cc1F (racemic) | 8 (≈ 14.4 µM) | 16 (≈ 28.7 µM) | 32 (≈ 57.4 µM) | 4 (≈ 7.18 µM) | 2 (≈ 3.59 µM) | 4 (≈ 7.18 µM)
20 | OC(CN(CCCOc1ccc(Br)cc1)Cc1ccc(F)cc1)(Cn1cncn1)c1ccc(F)cc1F (racemic) | 8 (≈ 13.9 µM) | 32 (≈ 55.6 µM) | 2 (≈ 3.48 µM) | 8 (≈ 13.9 µM) | 4 (≈ 6.95 µM) | 16 (≈ 27.8 µM)
21 | CC(C)(C)OC(=O)CN(CCCOc1ccccc1)CC(O)(Cn1cncn1)c1ccc(F)cc1F (racemic) | 8 (≈ 15.9 µM) | > 64 | > 64 | 8 (≈ 15.9 µM) | 4 (≈ 7.96 µM) | 64 (≈ 127 µM)
22 | CN(CCCOc1ccc(Br)cc1)CC(O)(Cn1cncn1)c1ccc(F)cc1F (centres undefined) | 2 (≈ 4.16 µM) | 1 (≈ 2.08 µM) | 1 (≈ 2.08 µM) | 2 (≈ 4.16 µM) | 0.5 (≈ 1.04 µM) | 2 (≈ 4.16 µM)
23 | OC(Cn1cncn1)(Cn1cncn1)c1ccc(F)cc1F [FLUCONAZOLE] | 1 (≈ 3.27 µM) | 2 (≈ 6.53 µM) | 1 (≈ 3.27 µM) | 4 (≈ 13.1 µM) | 0.5 (≈ 1.63 µM) | 1 (≈ 3.27 µM)
24 | OC(CNCCCOc1ccccc1)(Cn1cncn1)c1ccc(F)cc1F (racemic) | < 0.125 | 1 (≈ 2.57 µM) | 0.5 (≈ 1.29 µM) | < 0.125 | 0.0625 (≈ 0.161 µM) | 2 (≈ 5.15 µM)
25 | COC(=O)CN(CCCOc1ccccc1)CC(O)(Cn1cncn1)c1ccc(F)cc1F (racemic) | 8 (≈ 17.4 µM) | 16 (≈ 34.7 µM) | > 64 | 4 (≈ 8.69 µM) | 2 (≈ 4.34 µM) | 2 (≈ 4.34 µM)
26 | CCC(C)n1ncn(-c2ccc(N3CCN(c4ccc(OCC5COC(Cn6cncn6)(c6ccc(Cl)cc6Cl)O5)cc4)CC3)cc2)c1=O (centres undefined) [ITRACONAZOLE] | < 0.125 | 0.5 (≈ 0.709 µM) | 4 (≈ 5.67 µM) | 1 (≈ 1.42 µM) | 0.125 (≈ 0.177 µM) | 0.125 (≈ 0.177 µM)
27 | CCN(CCCOc1ccccc1)CC(O)(Cn1cncn1)c1ccc(F)cc1F (racemic) | 0.5 (≈ 1.2 µM) | 1 (≈ 2.4 µM) | 2 (≈ 4.8 µM) | 1 (≈ 2.4 µM) | 0.0313 (≈ 0.0752 µM) | 1 (≈ 2.4 µM)
28 | CN(CCCOc1ccccc1)CC(O)(Cn1cncn1)c1ccc(F)cc1F (centres undefined) | < 0.125 | 1 (≈ 2.48 µM) | 0.125 (≈ 0.311 µM) | 0.5 (≈ 1.24 µM) | 0.0125 (≈ 0.0311 µM) | 1 (≈ 2.48 µM)
29 | C=CCN(CCCOc1ccc(Br)cc1)CC(O)(Cn1cncn1)c1ccc(F)cc1F (racemic) | 1 (≈ 1.97 µM) | 4 (≈ 7.88 µM) | 16 (≈ 31.5 µM) | 2 (≈ 3.94 µM) | 2 (≈ 3.94 µM) | 8 (≈ 15.8 µM)
